Active and inactive are the calls of the source. No cut-off for these calls is given here.

Data set [1] addresses T1, DNA topoisomerase 1 (Homo sapiens) (UniProt P11387).
T1 sequence (whole entry): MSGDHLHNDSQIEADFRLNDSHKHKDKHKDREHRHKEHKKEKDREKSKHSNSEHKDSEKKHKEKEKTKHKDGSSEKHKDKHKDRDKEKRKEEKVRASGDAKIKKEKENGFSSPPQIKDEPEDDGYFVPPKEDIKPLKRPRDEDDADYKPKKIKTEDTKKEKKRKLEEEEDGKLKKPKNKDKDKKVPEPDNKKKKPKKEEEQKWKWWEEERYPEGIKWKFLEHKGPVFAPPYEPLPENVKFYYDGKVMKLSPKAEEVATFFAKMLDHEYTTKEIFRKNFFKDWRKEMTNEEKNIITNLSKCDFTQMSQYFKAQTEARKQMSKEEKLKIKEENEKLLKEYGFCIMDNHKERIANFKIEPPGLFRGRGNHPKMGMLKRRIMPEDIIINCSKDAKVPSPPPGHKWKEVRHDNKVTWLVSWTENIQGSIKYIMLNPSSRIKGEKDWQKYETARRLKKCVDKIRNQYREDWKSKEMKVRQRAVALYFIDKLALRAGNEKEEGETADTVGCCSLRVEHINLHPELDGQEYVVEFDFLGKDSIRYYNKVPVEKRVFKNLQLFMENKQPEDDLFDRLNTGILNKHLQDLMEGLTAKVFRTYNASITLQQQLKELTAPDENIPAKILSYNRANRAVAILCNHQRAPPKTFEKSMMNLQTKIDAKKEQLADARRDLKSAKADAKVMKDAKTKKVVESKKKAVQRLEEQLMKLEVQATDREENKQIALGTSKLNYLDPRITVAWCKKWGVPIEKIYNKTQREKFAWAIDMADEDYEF
Kind of data set: Inhibition of Top1 assessed as suppression of supercoiled pBR322 DNA relaxation measuring appearance of short DNA fragments at 100 uM incubated for 15 mins by electrophoresis method.

A further data set deals with MDA-MB-435. The experiment in a line: Cytotoxicity against human MDA-MB-435 cells incubated for 72 hrs by MTT assay. To be noted: MDA-MB-435, 72 h. It counts as functional. The gist of the method:
(§1)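 MTT assay. Cells seeded at 5 × 10³/well and grown 24 h at 37 °C, 5% CO₂. Compounds added at several concentrations in triplicate wells, with 0.1% DMSO control, for 72 h. MTT then added for 4 h, formazan dissolved in DMSO, and absorbance read at 570 nm. GI₅₀ by Logit method; three experiments.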
(Formazan colour is commonly taken as a measure of viable cells.)

Data set [2] deals with HCT-116. The experiment in a line: Cytotoxicity against human HCT116 cells incubated for 72 hrs by MTT assay. The data set is classed as functional. The following applies: HCT-116, 72 h. The gist of the method: as §1
The subject of data set [3] is A549. Kind of data set: Cytotoxicity against human A549 cells incubated for 72 hrs by MTT assay. It counts as functional. The following applies: A549, 72 h. The gist of the method: as §1
The test system of data set [4] is Mus musculus. The experiment in a line: Toxicity in BALB/C nude mouse xenografted with human HCT116 cells assessed as reduction in body weight at 2 mg/kg, ip administered as a single dose on 17th day and measured on 30 to 33 days post implantation. Details: dose 2 mg/kg, route intraperitoneal. It counts as organism-based, HCT-116. To be noted: in vivo. A digest of the protocol:
(§2)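 Cells implanted subcutaneously in right axilla of nude mice; dosing began at tumor volume about 100−300 mm³ (day 17). Randomized, six mice per treatment group and eight controls; ip injection. Tumor volume by caliper, TV = 1/2 × a × b², with body weight every 4 days. Mice sacrificed day 30−33 and tumors removed. Mean SEM, Student's t test versus control.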
On the technique in general: Xenograft models place foreign cells or tissue in a host animal.

Data set [5] relates to HCT-116. Kind of data set: Antitumor activity against human HCT116 cells xenografted in BALB/C nude mouse assessed as tumor growth inhibition at 2 mg/kg, ip administered as a single dose on 17th day and measured on 30 to 33 days post implantation. It counts as functional, organism-based. Details: dose 2 mg/kg. A digest of the protocol: as §2
The test system of data set [6] is Nucleic Acid. Kind of data set: Binding affinity at calf thymus DNA minor groove assessed as displacement of Hoechst 33258 dye incubated for 20 mins by microplate reader based assay. It counts as nucleic-acid assay. The following applies: Bos taurus.
The target in data set [7] is T1, DNA topoisomerase 1 (Homo sapiens). Kind of data set: Inhibition of Top1 assessed as stabilization of Top1-pUC19 DNA cleavage complex measuring increase of nicked DNA at 100 uM incubated for 15 mins by electrophoresis method.
Data set [8] has as its target DNA topoisomerase 2-alpha (Homo sapiens) (UniProt P11388). The experiment in a line: Inhibition of human Top2alpha assessed as stabilization of Top2-pBr322 DNA cleavage complex measuring linear DNA formation at 100 uM incubated for 20 mins by electrophoresis method. A digest of the protocol: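 Top2α drug screening kit with 8 units hTop2α and pBR322 plasmid. After reaction, proteinase K (200 μg/mL final) 20 min at 50 °C. Electrophoresis in TAE with 0.5 μg/mL ethidium bromide to resolve nicked, linear, relaxed and supercoiled forms.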

The test system of data set [9] is Nucleic Acid. Kind of data set: Induction of DNA intercalation in Escherichia coli pBR322 DNA assessed as induction of supercoiled DNA at 100 uM incubated for 15 mins by electrophoresis based Top1 unwinding assay. The data set is classed as nucleic-acid assay.
Data set [10] concerns Nucleic Acid. The experiment in a line: Binding affinity at calf thymus DNA at 50 uM after 20 mins by UV/vis absorbance titration based assay. It counts as nucleic-acid assay. The following applies: Bos taurus. The gist of the method: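 ct-DNA in DPBS pH 7.4, concentration set by A260 (13200 M⁻¹/cm per bp). Compounds at 50 μM in DPBS with 1% DMSO, with or without ct-DNA 0−100 μM. After 20 min equilibration at room temperature, absorption spectra recorded over 220−400 nm in a microplate reader. Hypochromic or bathochromic shifts taken as the sign of binding.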

Data set [11] concerns the target DNA topoisomerase 2-alpha (Homo sapiens) (UniProt P11388). The experiment in a line: Inhibition of human Top2alpha assessed as suppression of supercoiled pBR322 DNA relaxation at 50 uM incubated for 30 mins by electrophoresis method.
The subject of data set [12] is Mus musculus. The experiment in a line: Toxicity in BALB/C nude mouse xenografted with human A549 cells assessed as reduction in body weight at 2 mg/kg, ip administered as a single dose on 17th day and measured on 30 to 33 days post implantation. Set-up: dose 2 mg/kg, route intraperitoneal. To be noted: in vivo. The data set is classed as organism-based. The gist of the method:
as §2

Data set [13] relates to A549. Kind of data set: Antitumor activity against human A549 cells xenografted in BALB/C nude mouse assessed as tumor growth inhibition at 2 mg/kg, ip administered as a single dose on 17th day post implantation and measured on 30 to 33 days post implantation. It counts as functional, organism-based. Details: dose 2 mg/kg. A digest of the protocol:
as §2

The test system of another data set is SAOS-2. Kind of data set: Cytotoxicity against human Saos2 cells incubated for 72 hrs by MTT assay. The data set is classed as functional. To be noted: SAOS-2, 72 h. A digest of the protocol: as §1
Another data set deals with HL-60. Kind of data set: Cytotoxicity against human HL60 cells incubated for 72 hrs by MTT assay. The data set is classed as functional. The following applies: HL-60, 72 h. The gist of the method:
as §1

The test system of the next data set is PC-3. The experiment in a line: Cytotoxicity against human PC3 cells incubated for 72 hrs by MTT assay. To be noted: PC-3, 72 h. It counts as functional. The gist of the method:
as §1

Another data set has as its system HepG2. The experiment in a line: Cytotoxicity against human HepG2 cells incubated for 72 hrs by MTT assay. The data set is classed as functional. The following applies: HepG2, 72 h. The gist of the method:
as §1

Another data set concerns U2OS. Kind of data set: Cytotoxicity against human U2OS cells incubated for 72 hrs by MTT assay. The data set is classed as functional. A digest of the protocol:
as §1

The subject of the next data set is PANC-1. Kind of data set: Cytotoxicity against human PANC1 cells incubated for 72 hrs by MTT assay. The following applies: PANC-1, 72 h. It counts as functional. A digest of the protocol: as §1
The target of data set [14] is T1, DNA topoisomerase 1 (Homo sapiens). Kind of data set: Inhibition of Top1 assessed as suppression of supercoiled pBR322 DNA relaxation measuring appearance of short DNA fragments at 50 uM incubated for 15 mins by electrophoresis method.

Chain of DNA topoisomerase 2-alpha (Homo sapiens) (P11388 whole entry): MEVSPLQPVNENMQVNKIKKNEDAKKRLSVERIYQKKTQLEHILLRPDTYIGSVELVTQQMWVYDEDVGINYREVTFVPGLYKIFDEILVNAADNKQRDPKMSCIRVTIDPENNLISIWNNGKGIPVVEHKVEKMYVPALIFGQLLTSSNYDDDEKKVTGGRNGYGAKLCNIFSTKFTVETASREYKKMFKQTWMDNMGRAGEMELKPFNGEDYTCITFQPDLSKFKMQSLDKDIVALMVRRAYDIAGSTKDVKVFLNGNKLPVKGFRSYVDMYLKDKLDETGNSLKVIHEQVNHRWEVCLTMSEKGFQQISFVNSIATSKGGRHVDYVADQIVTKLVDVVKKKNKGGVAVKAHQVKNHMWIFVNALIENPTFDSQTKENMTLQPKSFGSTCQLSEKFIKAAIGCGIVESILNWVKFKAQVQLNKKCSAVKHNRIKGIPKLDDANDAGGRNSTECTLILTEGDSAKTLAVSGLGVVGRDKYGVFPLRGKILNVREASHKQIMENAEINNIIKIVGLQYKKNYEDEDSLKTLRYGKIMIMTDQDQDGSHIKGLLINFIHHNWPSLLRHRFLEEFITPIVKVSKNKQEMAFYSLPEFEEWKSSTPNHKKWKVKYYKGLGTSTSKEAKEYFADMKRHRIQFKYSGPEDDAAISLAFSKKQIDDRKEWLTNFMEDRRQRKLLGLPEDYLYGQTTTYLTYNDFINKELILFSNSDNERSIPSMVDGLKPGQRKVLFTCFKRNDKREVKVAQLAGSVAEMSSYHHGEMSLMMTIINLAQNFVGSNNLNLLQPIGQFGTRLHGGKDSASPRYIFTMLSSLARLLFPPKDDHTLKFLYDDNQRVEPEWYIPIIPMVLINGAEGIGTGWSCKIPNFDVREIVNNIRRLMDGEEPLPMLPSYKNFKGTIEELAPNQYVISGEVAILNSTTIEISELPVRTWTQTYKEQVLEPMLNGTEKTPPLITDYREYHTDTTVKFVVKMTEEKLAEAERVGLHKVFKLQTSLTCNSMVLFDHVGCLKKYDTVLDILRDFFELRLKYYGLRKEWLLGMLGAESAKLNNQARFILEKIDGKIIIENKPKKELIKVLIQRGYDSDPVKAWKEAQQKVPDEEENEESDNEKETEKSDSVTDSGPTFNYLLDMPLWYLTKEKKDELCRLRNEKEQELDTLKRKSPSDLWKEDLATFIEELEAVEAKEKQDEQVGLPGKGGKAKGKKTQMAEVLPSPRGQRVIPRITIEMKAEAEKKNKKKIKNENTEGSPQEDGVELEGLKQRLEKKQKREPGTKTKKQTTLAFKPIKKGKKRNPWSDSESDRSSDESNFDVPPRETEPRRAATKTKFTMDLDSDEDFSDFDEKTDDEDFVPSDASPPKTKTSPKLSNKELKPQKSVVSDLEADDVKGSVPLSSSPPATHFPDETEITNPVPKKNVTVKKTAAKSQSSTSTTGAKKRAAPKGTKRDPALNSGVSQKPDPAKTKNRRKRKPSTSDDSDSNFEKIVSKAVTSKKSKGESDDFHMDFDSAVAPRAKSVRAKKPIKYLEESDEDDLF

By GI50 is commonly meant the concentration that inhibits growth by half. A low value points to greater sensitivity of the cells. Consider `CN1c2ccc(O)cc2C(=O)N2CCc3c([nH]c4ccc(O)cc34)C21` (stereo unspecified), for which the inhibition entry in data set [1], in [7] and in [11] was “Active” each time. Besides, the GI50 in the data set with MDA-MB-435 was 3 nM; in the data set on HCT-116 [2] it was 7 nM; in the data set with A549 [3], 750 nM. Further, in the data set with Mus musculus [4], the Activity entry is listed as “Toxic”. In the data set with HCT-116 [5], the TGI entry is “Active”. Moreover, the result with Nucleic Acid [6], with Nucleic Acid [9] and in the data set on Nucleic Acid [10] was inactive. For the same molecule, the inhibition result in data set [8] is “inactive”.

With `CN1c2ccc(Cl)cc2C(=O)N2CCc3c([nH]c4ccccc34)C21` (stereo unspecified), the inhibition result in [1] is “Active”. The GI50 in the data set with MDA-MB-435, in the data set on HCT-116 [2] and with A549 [3] was below 3 nM throughout. The Activity result with Mus musculus [12] is reported as “Non-toxic”. Besides, in the data set with A549 [13], the TGI result was “inactive”. In [11], the inhibition entry is “inactive”.

Consider `CN1c2cccc(O)c2C(=O)N2CCc3c([nH]c4ccccc34)C21` (stereo unspecified), for which the inhibition entry in data set [1] and in data set [11] was “Active” in each case. In addition, the GI50 in the data set with MDA-MB-435 stood at 240 nM; with HCT-116 [2], 2140 nM; in the data set on A549 [3], 62400 nM.

For `CN1c2ccc(O)cc2C(=O)N2CCc3c([nH]c4ccccc34)C21` (stereo unspecified), the inhibition entry in data set [1] is “Active”. For the same molecule, the values for the 50% growth inhibitory concentration (GI50) in the data set on MDA-MB-435, in the data set on HCT-116 [2] and in the data set on A549 [3] were below 3 nM, 13 nM and above 200000 nM, respectively. In addition, the inhibition entry in data set [11] is “inactive”.

Regarding `CN1c2ccc(N)cc2C(=O)N2CCc3c([nH]c4ccccc34)C21` (stereo unspecified), the inhibition entry in data set [1] is “Active”. Besides, the concentration for 50% growth inhibition (GI50) in the data set with MDA-MB-435 was 150 nM; with HCT-116 [2] it was 8920 nM; in the data set with A549 [3], above 200000 nM.

`CN1c2ccc(F)cc2C(=O)N2CCc3c([nH]c4ccc(O)cc34)C21` (stereo unspecified): the inhibition result in data set [1] and in data set [11] was “Active” each time. In addition, the concentration for 50% growth inhibition (GI50) in the data set on SAOS-2 is above 296000 nM; in the data set with HL-60, below 3 nM; with PC-3, 92300 nM; with HepG2, 23800 nM; in the data set with U2OS, above 296000 nM; with PANC-1, below 3 nM. Moreover, the GI50 with MDA-MB-435, in the data set with HCT-116 [2] and in the data set with A549 [3] was below 3 nM throughout. Besides, the Activity entry with Mus musculus [4] and with Mus musculus [12] was “Non-toxic” in each case. Besides, the TGI entry in the data set on HCT-116 [5] was “Active”. For the same molecule, the TGI entry in the data set with A549 [13] is “inactive”.

As to `CN1c2ccccc2C(=O)N2CCc3c([nH]c4c(Cl)cccc34)C21` (stereo unspecified), the inhibition entry in data set [1] and in data set [14] was “Active” in each case. For the same molecule, the GI50 is above 296000 nM in the data set on SAOS-2; below 3 nM in the data set with HL-60; above 296000 nM with PC-3; 2310 nM with HepG2; above 296000 nM with U2OS; 120 nM with PANC-1. Moreover, the 50% growth inhibitory concentration (GI50) is below 3 nM with MDA-MB-435, below 3 nM with HCT-116 [2] and 2550 nM in the data set on A549 [3]. Also, the Activity result with Mus musculus [4] is recorded as “Toxic”. In the data set with HCT-116 [5], the TGI entry was “Active”. Also, the inhibition entry in [11] was “inactive”.

For the molecule `CN1c2cccc(O)c2C(=O)N2CCc3c([nH]c4ccc(O)cc34)C21` (stereo unspecified), the inhibition entry in [1] and in data set [7] was “Active” each time. Moreover, the results for the GI50 in the data set with MDA-MB-435, with HCT-116 [2] and in the data set on A549 [3] were 13 nM, 9 nM and 230 nM, respectively. The result in the data set on Nucleic Acid [6], in the data set with Nucleic Acid [9] and in the data set on Nucleic Acid [10] was inactive. In addition, the inhibition result in [8] is “inactive”.

The record behind these values is ChEMBL document CHEMBL2169847, “New tricks for an old natural product: discovery of highly potent evodiamine derivatives as novel antitumor agents by systemic structure-activity relationship analysis and biological evaluations” (J Med Chem, 2012).
